# From PubChem BioAssay
# This is a sample that favours compounds with a hit; in the whole collection about 3.7% have one here.
# B2AR ag – beta2AR agonists driving receptor internalization, primary screen, cell-based, FAP fluorogen, flow cytometry | hit rate 0.43% among 340,000 | Am2.2-beta2AR cells | response, % (test concentration not listed);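 active means response above a set limit, near 3 SD of response in nonfluorescent compounds, cut at about 42% in these data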
# Target sequence (P07550 whole entry, looked up): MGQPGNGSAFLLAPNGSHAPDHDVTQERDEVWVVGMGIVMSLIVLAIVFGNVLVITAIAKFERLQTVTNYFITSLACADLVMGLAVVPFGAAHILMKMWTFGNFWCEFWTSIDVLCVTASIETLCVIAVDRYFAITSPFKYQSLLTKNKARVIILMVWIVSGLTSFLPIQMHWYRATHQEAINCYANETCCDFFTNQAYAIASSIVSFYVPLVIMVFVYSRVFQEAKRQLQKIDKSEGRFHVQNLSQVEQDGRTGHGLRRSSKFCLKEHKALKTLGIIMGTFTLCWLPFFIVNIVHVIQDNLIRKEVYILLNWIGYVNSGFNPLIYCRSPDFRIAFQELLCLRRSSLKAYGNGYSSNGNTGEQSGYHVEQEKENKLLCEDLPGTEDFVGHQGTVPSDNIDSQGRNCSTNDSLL
# Mdm2 MdmX PPI – inhibitors of human Mdm2-MdmX association, primary screen, cell-based, luminescence, split luciferase, SaOS-2, uHTS. hit rate 3% among 330,000. Protein Mdm4 (Homo sapiens) + E3 ubiquitin-protein ligase Mdm2 (Homo sapiens), …. inhibition, % at 8 µM. SaOS-2 split-luciferase Mdm2/MdmX complementation;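 active means inhibition of at least 50% at 8 µM in the primary screen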
# UPR XBP1 act – activators of adaptive XBP1 UPR arm, primary screen, cell-based, CHO-XBP1 luciferase reporter, luminescence, uHTS; IRE1-XBP1 UPR activation; percent of tunicamycin response, DMSO as zero; activation, % at 20 µM; hit rate 0.33% among 330,000;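 active means versus positive control, 20 µM dose yields 30% or more activation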
#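 Material: CHO cell line with stable XBP1 luciferase reporter; schedule: 16-18 h cell attachment at 37 °C, then 6 h compound exposure; signal: glow luminescence from Steady-Glo reagent; medium: serum-containing F12 medium, 10% FBS; benchmarks: tunicamycin 10 µg/mL and vehicle-only wells; read-out: percent activation relative to tunicamycin reference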
# Mdm2 ligase inh – MDM2-luciferase reporter signal enhancers, primary screen, MDM2 E3 ligase inhibitor project, cell-based, luminescence, 1536-well; E3 ubiquitin-protein ligase Mdm2 (Homo sapiens), Q00987; cell-based MDM2 ubiquitination luciferase reporter, 2 h; 0 = plate control, 100 = twice control, blank-subtracted; signal enhancement, % at 5 µM; hit rate 0.11% among 210,000;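 active means signal enhancement of 30% or more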;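 further: luminescence tracks abundance of the self-degrading MDM2-luciferase fusion protein; higher signal means inhibition of MDM2 E3 ligase activity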
#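 Assay system: stable mammalian line carrying autodegrading MDM2–luciferase fusion reporter; amount: 2000 cells seeded into each well; buffer or medium: DMEM; benchmarks: plate control and blank wells; signal: luciferase luminescence; timing: 2 h compound exposure at 37 °C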
# UPR CHOP act – activators of apoptotic CHOP UPR arm, primary screen, cell-based, CHO-CHOP luciferase reporter, luminescence, uHTS; UPR activation; percent of tunicamycin response over DMSO baseline; activation, % at 10 µM; hit rate 0.34% among 330,000; AID 449763, 2010;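 active means at 10 µM dose, activation of 40% or more, normalized to positive control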
#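 Test system: CHO-CHOP cells, stable luciferase reporter of PERK-eIF2a-CHOP signalling | Quantity: 500 CHO-CHOP cells per well | Buffer or medium: F12 plus 10% serum | Compound dosing: 10 µM single point, 0.5% DMSO | Schedule: 6 h compound treatment, 37 °C | Signal: Luciferase luminescence | Control set: Tunicamycin high control, DMSO low control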
# Dynein cargo inh – inhibitors of GR-EGFP nuclear translocation, primary screen, dynein cargo transport inhibitor project, imaging, high-content, 3617.4 mouse cells; test concentration mostly 20 µM; stimulated with dexamethasone, 1 µM; hits give low values; z-score, hits read low; hit rate 0.47% among 220,000; AID 1381, 2008;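 active means plate z-score of nuclear minus cytoplasmic receptor signal below a set negative limit, without overly bright fluorescence or cell loss, cut at about -3.5 in these data, passing the limit was not always enough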;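 further: z-score of nuclear minus cytoplasmic ring GR-EGFP intensity difference per well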
#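 Buffer or medium – tet-free medium with charcoal-stripped serum · Signal – automated 10x imaging of fixed Hoechst-stained cells · Also added – dexamethasone agonist, 1.0 µM final, for 30 min · Incubation – induction 48 h, compound 1 h, agonist 30 min · Read-out – GR-EGFP nuclear translocation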
# Mdm2-MdmX conf – Mdm2-MdmX complex disruptors, retested hits, confirmation, luminescence, single concentration; shares compounds with Mdm2 MdmX PPI; Mdm2-MdmX binding, luminescent assay; inhibition, % at 8 µM; hit rate 55% among 10,000; AID 489028, 2010; in the data active means inhibition above about 40%
# Full FLuc ctr – full-length luciferase signal inhibition, confirmation, counter-screen for Mdm2/MdmX interaction inhibitor project, cell-based, single concentration, SaOS-2; shares compounds with Mdm2 MdmX PPI; SaOS-2 full-length luciferase counterscreen, luminescence; inhibition, % at 8 µM; hit rate 77% among 6,200;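 active means mean inhibition at 8 µM reaching about 37%, which flags the compound as non-specific, limit read from the data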;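 further: p53-null SaOS-2 cells with luciferase driven by a doxycycline-inducible promoter; compound on cells about two nights before reading with doxycycline added after day one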
# Numbers stand for hits; . = inactive; / = no result shown.
SMILES,B2AR ag,Mdm2 MdmX PPI,UPR XBP1 act,Mdm2 ligase inh,UPR CHOP act,Dynein cargo inh,Mdm2-MdmX conf,Full FLuc ctr
CC(C)(C)c1ccc(OCC(O)CN2CCOCC2)cc1 (centres undefined),.,.,.,/,.,/,/,/
O=C(CC(SCCO)c1ccc([N+](=O)[O-])cc1)c1ccco1 (centres undefined),.,.,.,/,.,/,/,/
Cc1cccc(NC(=O)CN2C(=O)S/C(=C\c3ccccn3)C2=O)c1,.,84,.,.,.,.,.,/
CC1=C(C(=O)Nc2ccccc2F)C(c2ccsc2)C2=C(CC(C)(C)CC2=O)N1 (centres undefined),.,.,.,.,.,.,/,/
CC(=O)Nc1ccc(S(=O)(=O)N2CCCc3ccccc32)cc1,.,58,.,.,.,.,59,51
CCCCCc1ccc(OCCCC[n+]2ccc(C)cc2)c(CCCCC)c1,.,96,.,.,.,.,86,55
O=C(OCc1nnc(-c2ccc(Cl)cc2)o1)c1ccc(O)cc1,.,.,.,.,.,.,/,/
COc1cc(/C=C2/SC(=O)N(Cc3ccccc3Cl)C2=O)ccc1OCc1ccncc1,.,51,.,.,.,.,.,/
CC1=C(C(N)=O)C(c2cccs2)NC(=S)N1 (centres undefined),.,.,.,.,.,.,/,/
O=[N+]([O-])c1ccc(N=NN(CCO)CCO)cc1,.,.,.,.,.,.,/,/
O=C(O)C1CCN(C(=O)CSc2nnc3ccccn23)CC1,.,.,.,/,.,/,/,/
C=CCc1cccc(/C=N/NC(=O)CNc2cccc3ccccc23)c1O,.,71,.,.,.,.,66,39
CCc1ccc(N2CC(C(=O)Nc3ccc(S(=O)(=O)NCC4CCCO4)cc3)CC2=O)cc1 (centres undefined),.,.,.,/,.,/,/,/
COc1cc(NC(=O)c2ccc(C)cc2)ccc1NC(=O)c1cc2ccccc2o1,.,57,.,/,.,/,.,90
CC[C@]12c3[nH]c4cc(-c5ccco5)ccc4c3CCN1C(=O)[C@@H](CC(=O)NC/C=C(\C)CCC=C(C)C)C[C@@H]2C(=O)N1CCN(C(=O)c2ccco2)CC1,.,56.1,.,/,.,/,.,/
Cc1c(Cl)ccc2c(C(=O)NCCCn3nccc3C)cc(-c3ccccn3)nc12,.,.,.,/,.,/,/,/
CCOc1cccc(C(=O)NNC(=O)C2C3C=CC(C3)C2C(=O)O)c1 (centres undefined),.,.,.,/,.,/,/,/
Cc1ccc(NC(=O)Nc2nnc(Cc3ccc(F)cc3)s2)cc1,.,54.7,.,/,.,/,.,/
CCc1c(C(=O)c2ccc(Cl)cc2)oc2c(C)c3oc(=O)cc(C)c3cc12,/,59,.,.,.,.,.,/
O=C(CCN1C(=O)/C(=C\c2ccccc2Cl)SC1=S)N1CCN(c2ccccc2)CC1,.,98,.,.,.,.,80,42
Cc1ccc2c(c1)CCCN2C(=O)CCc1nc2ccccc2c(=O)[nH]1,.,53,.,/,.,/,60,49
Cc1cccc(NC(=O)CCS(=O)(=O)c2ccc3c(c2)NC(=O)CS3)n1,.,.,.,/,.,/,/,/
COc1ccc(C(=O)Nc2ccc3oc(-c4cccc(F)c4)nc3c2)cc1OC,.,.,.,.,.,.,/,/
FC(F)(F)c1cnc(NNC(=S)Nc2ccc(Cl)cc2)c(Cl)c1,.,90.3,.,.,.,.,66.5,.
O=[N+]([O-])c1cccc(COc2cccc(CN3CCCC3)c2)c1,.,/,/,/,/,/,/,/
SMILES,B2AR ag,Mdm2 MdmX PPI,UPR XBP1 act,Mdm2 ligase inh,UPR CHOP act,Dynein cargo inh,Mdm2-MdmX conf,Full FLuc ctr
CC(=O)N(c1nnc(-c2cccc(C)c2)s1)C1CCCC1,.,.,.,/,.,/,/,/
COc1cccc(N2CCN(c3ncnc4c3[nH]c3ccc(F)cc34)CC2C)c1 (centres undefined),.,98,.,.,.,.,100,.
CCCc1cc(=O)[nH]c(SCC(=O)N2c3ccccc3CC2C)n1 (centres undefined),.,.,.,/,.,/,/,/
N#C/C(=C\c1cccc([N+](=O)[O-])c1)c1nnc2n1CCCCC2,.,.,.,.,.,.,/,/
Cc1cccc(CS(=O)(=O)c2ncc(Cl)c(C(=O)NCc3ccccc3)n2)c1,.,83,.,/,84,/,66,.
CCC(=O)Nc1cc2nn(-c3ccc(OC)cc3)nc2cc1C,.,.,.,.,.,.,/,/
CCCCN(CC)CCCNC(=O)C1CCN(c2ncnc3c2sc2cccc(F)c23)CC1,.,.,.,.,.,.,/,/
CC(C)(C)OC(=O)N[C@@H](Cc1ccccc1)C(=O)N1CCC(C(=O)N[C@@H](Cc2c[nH]c3ccccc23)C(=O)O)CC1,.,.,.,/,.,/,/,/
CC1CCN(S(=O)(=O)c2ccc(NC(=S)NC(=O)c3ccc(Cl)cc3)cc2)CC1,.,54,.,.,.,.,.,72
O=C(NCC(=O)N1CCC2(CC1)NCCc1[nH]cnc12)c1ccc2ccccc2c1,.,.,.,/,.,/,/,/
O=C(N/N=C1/CCCc2ccccc21)c1cc([N+](=O)[O-])cc([N+](=O)[O-])c1,/,67,.,.,.,.,.,94
CCOC(=O)c1sc(=S)n(Cc2ccccc2)c1N,.,.,.,.,.,.,/,/
Nc1nc(N)nc(-c2ccc(Cl)c(Cl)c2)n1,.,50,.,/,.,/,.,/
Cc1nn(C)cc1S(=O)(=O)N1CCCCC1C (centres undefined),.,.,.,/,.,/,/,/
COc1ccc(-c2cc(C(=O)Nc3cc(C)ccc3O)no2)cc1,.,57,.,/,.,/,.,/
CC(NC(=O)CN1C(=O)NC(Cc2ccccc2)(Cc2ccccc2)C1=O)C12CC3CC(CC(C3)C1)C2 (centres undefined),.,77,.,.,.,.,45,65
CCCCNc1c(-c2ccc(OC)c(SC(C)CC)c2)nc2ccc(C)cn12 (centres undefined),.,89,.,/,.,/,.,/
CN1CC(c2ccccc2)C2(SC(=S)N(Cc3ccco3)C2=O)C12C(=O)Nc1ccccc12 (centres undefined),.,76,.,.,.,.,54,51
